Consider 1 molecule from ChEMBL document CHEMBL4033653, “Effect of 1,2,3-triazole salts, non-classical bioisosteres of miltefosine, on Leishmania amazonensis” (Bioorg Med Chem, 2017).

pIC50: −log10 of the molar value.

The test system of data set [1] is Leishmania amazonensis. As to the kind of experiment: Induction of mitochondrial membrane potential loss in Leishmania amazonensis IFLA/BR/1967/PH8 promastigotes at 2.5 uM after 24 hrs by JC-1 staining-based spectrofluorometric analysis relative to control. Format: functional. The method in brief: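 Exponential-phase WT (PH8) promastigotes at 1x10^7 cells/mL, treated 24 h at 25 °C with 2.5–20.0 µM, then harvested, washed and loaded with JC-1. Fluorescence read at 485/528 and 540/600 nm; ΔΨm taken as the 600/528 ratio. Untreated control set to 100%. Positive control was FCCP 20.0 µM for 30 min. Three experiments in triplicate.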

The subject of data set [2] is Leishmania amazonensis. Kind of data set: Induction of ROS accumulation in Leishmania amazonensis IFLA/BR/1967/PH8 promastigotes at 2.5 uM after 72 hrs by H2DCFDA staining-based fluorometric analysis relative to control. Format: functional. The method in brief:
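WT (PH8) promastigotes in exponential phase, untreated or exposed to 2.5–20.0 µM at 25 °C. Cells adjusted to 2x10^7 promastigotes in PBS, then loaded with H2DCFDA for 30 min in the dark at room temperature. Fluorescence read at ex 485/em 528 nm. Positive control was miltefosine 22.0 µM. Reported as arbitrary fluorescence units, mean of three independent experiments.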

For data set [3], the system named is Leishmania amazonensis. Kind of data set: Induction of apoptosis in Leishmania amazonensis IFLA/BR/1967/PH8 promastigotes assessed as late apoptotic population at 5 uM after 24 hrs by Annexin V-FITC/PI staining based flow cytometric analysis (reference value: 2.62%). The data set is classed as functional. The method in brief: (§1)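 Exponential-phase WT promastigotes (1x10^7 cells/mL) cultured 24 h at 25 °C; stained annexin V-FITC plus PI, flow cytometry with 10,000 events gated on parasites; quadrant percentages; three independent experiments.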

The subject of data set [4] is Leishmania amazonensis. Kind of data set: Antileishmanial activity against Leishmania amazonensis WHOM/BR/75/Josefa promastigotes transfected with green fluorescent protein after 72 hrs by MTT assay. The data set is classed as functional.
The test system of data set [5] is Leishmania amazonensis. As to the kind of experiment: Antileishmanial activity against Leishmania amazonensis WHOM/BR/75/Josefa amastigotes transfected with green fluorescent protein infected in murine macrophages after 72 hrs by fluorometric analysis. Format: functional. The method in brief:
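Infected murine macrophages treated 0.78-100.0 µM for 72 h; fluorescence read at 540/600 nm for RFP parasites (PH8) and 485/528 nm for GFP parasites (Josefa strain); IC50 from three independent experiments in duplicate.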

The test system of data set [6] is Leishmania amazonensis. As to the kind of experiment: Induction of apoptosis in Leishmania amazonensis IFLA/BR/1967/PH8 promastigotes assessed as early apoptotic population at 5 uM after 24 hrs by Annexin V-FITC/PI staining based flow cytometric analysis (reference value: 5.29%). The data set is classed as functional. The method in brief:
as §1

Data set [7] has as its system Leishmania amazonensis. Kind of data set: Antileishmanial activity against Leishmania amazonensis IFLA/BR/1967/PH8 amastigotes infected in murine macrophages after 72 hrs by fluorometric analysis. The data set is classed as functional. As to conditions: IFLA/BR/1967/PH8, 72 h.
Data set [8] has as its system Leishmania amazonensis. As to the kind of experiment: Induction of ROS accumulation in Leishmania amazonensis IFLA/BR/1967/PH8 promastigotes at 5 uM after 72 hrs by H2DCFDA staining-based fluorometric analysis relative to control. The data set is classed as functional. The essentials:
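WT exponential-phase promastigotes treated at 25 °C; adjusted to 2x10^7 cells in PBS, loaded with H2DCFDA 30 min dark at room temperature; fluorescence 485/528 nm versus untreated; three independent experiments.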

In data set [9] the test system is Leishmania amazonensis. Kind of data set: Induction of apoptosis in Leishmania amazonensis IFLA/BR/1967/PH8 promastigotes assessed as necrotic population at 10 uM after 24 hrs by Annexin V-FITC/PI staining based flow cytometric analysis (reference value: 0.03%). Format: functional. The method in brief:
as §1

The nature of data set [10]: Hemolytic activity in human erythrocytes at 9.4 to 150 uM relative to control. Particulars: read-out: Activity. The data set is classed as ADME, cell-based, Erythrocyte. The essentials:
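Fresh human red cells suspended in PBS incubated with the compound; 1% saponin as positive control, untreated as negative; three experiments in triplicate.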

In data set [11] the test system is Leishmania amazonensis. As to the kind of experiment: Induction of lipid inclusions in Leishmania amazonensis IFLA/BR/1967/PH8 promastigotes at 10 uM after 24 hrs by Nile Red satining-based spectrofluorometric analysis relative to control. Format: functional. The method in brief:
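WT (PH8) promastigotes at 1x10^7 cells/mL in exponential phase, cultured 24 h at 25 °C with or without 2.5–20.0 µM. Parasites incubated with Nile Red, then fluorescence measured spectrofluorometrically. Reported as arbitrary fluorescence units versus untreated parasites, mean of three experiments run in triplicate.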

Data set [12] deals with Leishmania amazonensis. Kind of data set: Induction of autophagy in Leishmania amazonensis IFLA/BR/1967/PH8 promastigotes at 20 uM after 24 hrs by MDC staining-based fluorometric analysis relative to control. The data set is classed as functional. The method in brief:
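Exponential WT promastigotes (1x10^7 cells/mL) treated 24 h at 25 °C; washed, adjusted to 10x10^6 cells/mL, 100 µM monodansylcadaverine 1 h dark at 25 °C; fluorescence 335/460 nm versus untreated; three independent experiments.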

In data set [13] the test system is Leishmania amazonensis. Kind of data set: Induction of mitochondrial membrane potential loss in Leishmania amazonensis IFLA/BR/1967/PH8 promastigotes at 5 uM after 24 hrs by JC-1 staining-based spectrofluorometric analysis relative to control. The data set is classed as functional. The essentials:
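Exponential WT promastigotes (1x10^7 cells/mL) treated 24 h at 25 °C; washed, JC-1 loaded, read at 485/528 and 540/600 nm; Δψm as 600/528 ratio, untreated = 100%; FCCP 20.0 µM for 30 min as positive control; three experiments in triplicate.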

The test system of data set [14] is Leishmania amazonensis. As to the kind of experiment: Induction of apoptosis in Leishmania amazonensis IFLA/BR/1967/PH8 promastigotes assessed as early apoptotic population at 2.5 uM after 24 hrs by Annexin V-FITC/PI staining based flow cytometric analysis (reference value: 5.29%). The data set is classed as functional.

As for `CC(=O)[O-].CCCCCCCCCCn1cc(CO)[n+](C)n1`, the Activity in the data set with Leishmania amazonensis [1] is given as 37.5%; in the data set with Leishmania amazonensis [2], 38.4%; with Leishmania amazonensis [3] it was 1.58%; in the data set on Leishmania amazonensis [6], 39.1%; with Leishmania amazonensis [8], 40.7%; in the data set with Leishmania amazonensis [9] it was 2.18%. Besides, the Activity in the data set with Leishmania amazonensis [12] stood at 49.8%; in the data set on Leishmania amazonensis [13], 20%; in the data set on Leishmania amazonensis [14] it was 30.6%. Moreover, the figures for the pIC50 with Leishmania amazonensis [4], with Leishmania amazonensis [5] and in the data set on Leishmania amazonensis [7] were 5.48, 6.10 and 6.05, respectively. The hemolysis at up to 150 µM in data set [10] is under 5%. Also, in the data set with Leishmania amazonensis [11], the “fold change (FC)” value came out at 1.9.
